In test [1] the target is AB ATP synthase (UniProt A3M139+B2I0Z6). The format is biochemical, Acinetobacter baumannii. Conditions: for Inhibition of AB ATP synthase (in words): even at high / highest concentrations tested.
Test [2] addresses PA ATP synthase (Pseudomonas aeruginosa, UniProt Q9HT14+Q9HT15). Put plainly: biochemical. Particulars: for Inhibition of PA ATP synthase (in words): even at high / highest concentrations tested.
Test [3] relates to MT ATP synthase. Conditions: cited from earlier work.
The test system of test [4] is AB 17978. Put plainly: Broth microdilution antibacterial activity. The format is cell-based. Particulars: Acinetobacter baumannii, read-out: MIC AB 17978. (Broth dilution looks for growth in wells or tubes with falling amounts of substance.)
In test [5] the test system is PA 2108 (MDR). Put plainly: Broth microdilution antibacterial activity. Type of test: cell-based, Pseudomonas aeruginosa. Conditions: for MIC: Pseudomonas aeruginosa; for Antibacterial activity against PA (in words): highest concentration tested.
Test [6] relates to AB 1605 (MDR). Put plainly: Broth microdilution antibacterial activity. Particulars: Acinetobacter baumannii, read-out: MIC AB 1605 (MDR). Type of test: cell-based.
Test [7] has as its system AB (17978 and 1605). Put plainly: Broth microdilution antibacterial activity, AB strains summarised in the text. Type of test: cell-based, Acinetobacter baumannii. Particulars: for Antibacterial activity against AB strains (in words): highest concentration tested; for MIC: Acinetobacter baumannii, read-out: MICs against AB, one or both strains tested.
Test [8] deals with PA ETC. Description: Inhibition of NADH-driven H+ pumping of the ETC in PA inverted vesicles. The format is biochemical, Pseudomonas aeruginosa. The essentials:
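Inverted inner-membrane vesicles came from P. aeruginosa ATCC 9027 (LB, 37°C, 150 rpm, late exponential). Cells were homogenizer-lysed in Tris-HCl pH 7.5/MgCl2/glycerol buffer, cleared at 9,000 x g, and vesicles pelleted at 169,000 x g. Assay used vesicles at 0.5 mg/mL in HEPES/300 mM KCl pH 7.5 with ACMA and test compound in DMSO. NADH to 0.8 mM started pumping; nigericin stopped it. Fluorescence Ex 415/Em 485 nm; percent quenching normalized to no-inhibitor control.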

Values after ≈ are worked out from the molar mass of the structure shown. Like-named read-outs stand apart in the source and are kept apart here.

In the case of `COc1nc2ccc(Br)cc2cc1[C@@H](c1ccccc1)[C@@](O)(CCN(C)C)c1cccc2ccccc12` [BDQ, bedaquiline, reference compound], the “Inhibition of AB ATP synthase (in words)” value in test [1] is “does not fully inhibit”. The “Inhibition of PA ATP synthase (in words)” value in test [2] is “does not fully inhibit”. For the same molecule, in test [3], the “Potency against MT ATP synthase (in words)” value is “nanomolar potency”.
In the case of `O=C(N[C@H](CO)[C@H](O)c1ccc([N+](=O)[O-])cc1)C(Cl)Cl` [Chloramphenicol, reference compound], the MIC in test [4] and in test [5] (read-out: MIC PA 2108 (MDR)) was 64 µg/mL (≈ 198 µM) throughout.
Take `c1ccc(CSc2nc3ccccc3cc2CNCc2ccc(N3CCCCC3)cc2)cc1` [WSA248, 1‐(2‐(benzylthio)quinolin‐3‐yl)‐N‐(4‐(piperidin‐1‐yl)benzyl)methanamine]: the “Inhibition of AB ATP synthase (in words)” value in test [1] is “no significant inhibition”. For the same molecule, the “Inhibition of PA ATP synthase (in words)” value in test [2] is reported as “no significant inhibition”. Further, the MIC in test [4], in test [6] and in test [5] (read-out: MIC PA 2108 (MDR)) was > 128 µg/mL in each case. For the same molecule, the “Antibacterial activity against PA (in words)” value in test [5] was “inactive”. For the same molecule, in test [7], the “Antibacterial activity against AB strains (in words)” value was “inactive”.
Regarding `c1ccc(CSc2nc3ccccc3cc2CNCc2ccc(CN3CCCC3)cc2)cc1` [WSA249, 1‐(2‐(benzylthio)quinolin‐3‐yl)‐N‐(4‐(pyrrolidin‐1‐ylmethyl)benzyl)methanamine], the MIC came to 32 µg/mL (≈ 70.5 µM) in test [4], 64 µg/mL (≈ 141 µM) in test [6], 16 µg/mL (≈ 35.3 µM) in test [5] (read-out: MIC PA 2108 (MDR)) and 16 µg/mL (≈ 35.3 µM) in test [5] (read-out: MIC against MDR PA).
For the molecule `CN1CCN(CCNCc2cc3ccccc3nc2SCc2ccccc2)CC1` [WSA250, N‐((2‐(benzylthio)quinolin‐3‐yl)methyl)‐2‐(4‐methylpiperazin‐1‐yl)ethan‐1‐amine], the MIC in test [4] turned out to be 64 µg/mL (≈ 157 µM); in test [6], 128 µg/mL (≈ 315 µM); in test [5] (read-out: MIC PA 2108 (MDR)), 64 µg/mL (≈ 157 µM).
As to `CCN1CCC(CCNCc2cc3cc(OC)c(OC)c(OC)c3nc2SCc2ccccc2)CC1` [WSA251, N‐((2‐(benzylthio)‐6,7,8‐trimethoxyquinolin‐3‐yl)methyl)‐2‐(1‐ethylpiperidin‐4‐yl)ethan‐1‐amine], the values for the MIC in test [4], in test [6] and in test [5] (read-out: MIC PA 2108 (MDR)) were 128 µg/mL (≈ 251 µM), > 128 µg/mL and 128 µg/mL (≈ 251 µM), respectively. In addition, the “Fold less potent than WSA236 against PA (antibacterial)” value in test [5] (MIC comparison) was determined as 4 fold. Moreover, the “Fold less potent than WSA236 against AB (antibacterial)” value in test [7] (MIC comparison) worked out at 2 fold.
In the case of `COc1cc2cc(CNCCC3CCN(C4CCCC4)CC3)c(SCc3ccccc3)nc2c(OC)c1OC` [WSA252, N‐((2‐(benzylthio)‐6,7,8‐trimethoxyquinolin‐3‐yl)methyl)‐2‐(1‐cyclopentylpiperidin‐4‐yl)ethan‐1‐amine], the MIC in test [4] and in test [5] (read-out: MIC PA 2108 (MDR)) was 64 µg/mL (≈ 116 µM) each time.
Regarding `COc1cc2cc(CNCCN3CCN(C)CC3)c(SCc3ccccc3)nc2c(OC)c1OC` [WSA253, N‐((2‐(benzylthio)‐6,7,8‐trimethoxyquinolin‐3‐yl)methyl)‐2‐(4‐methylpiperazin‐1‐yl)ethan‐1‐amine], the “Fold improvement of IC50 for AB by trimethoxy modification” value in test [1] turned out to be 3 fold. Further, in test [2], the “Fold worsening of IC50 for PA by trimethoxy modification” value is given as ~3 fold. The MIC was 128 µg/mL (≈ 258 µM) in test [4], > 128 µg/mL in test [6] and 128 µg/mL (≈ 258 µM) in test [5] (read-out: MIC PA 2108 (MDR)).
For the molecule `CCN1CCC(CCNCc2cc3cc(Br)ccc3nc2SCc2ccccc2)CC1` [WSA254, N‐((2‐(benzylthio)‐6‐bromoquinolin‐3‐yl)methyl)‐2‐(1‐ethylpiperidin‐4‐yl)ethan‐1‐amine], the MIC was 16 µg/mL (≈ 32.1 µM) in test [4], 32 µg/mL (≈ 64.2 µM) in test [5] (read-out: MIC PA 2108 (MDR)) and 8 to 16 µg/mL (≈ 16 to 32.1 µM) in test [7].
As for `Brc1ccc2nc(SCc3ccccc3)c(CNCCC3CCN(C4CCCC4)CC3)cc2c1` [WSA255, N‐((2‐(benzylthio)‐6‐bromoquinolin‐3‐yl)methyl)‐2‐(1‐cyclopentylpiperidin‐4‐yl)ethan‐1‐amine], the IC50 (as a rule, the concentration at which inhibition is half-maximal) in test [2] is 427 nM. The “Fold less potent against the ETC compared to ATP synthase” value in test [8] (PA ETC IC50 versus PA ATP synthase IC50) was “more than 7 fold”. In addition, the “PA ETC IC50” value in test [8] (PA vesicles, dose response fit) is 1.7 µg/mL. Moreover, the MIC was 16 µg/mL (≈ 29.7 µM) in test [4], 32 µg/mL (≈ 59.4 µM) in test [5] (read-out: MIC PA 2108 (MDR)) and 8 to 16 µg/mL (≈ 14.9 to 29.7 µM) in test [7].
For the molecule `Brc1ccc2nc(SCc3ccccc3)c(CNCc3ccc(CN4CCCC4)cc3)cc2c1` [WSA256, 1‐(2‐(benzylthio)‐6‐bromoquinolin‐3‐yl)‐N‐(4‐(pyrrolidin‐1‐ylmethyl)benzyl)methanamine], the MIC in test [4], in test [6] and in test [5] (read-out: MIC PA 2108 (MDR)) was > 128 µg/mL throughout. For the same molecule, the “Antibacterial activity against PA (in words)” value in test [5] is “inactive”. Also, in test [7], the “Antibacterial activity against AB strains (in words)” value is “inactive”.
`CN1CCN(CCNCc2cc3cc(Br)ccc3nc2SCc2ccccc2)CC1` [WSA257, N‐((2‐(benzylthio)‐6‐bromoquinolin‐3‐yl)methyl)‐2‐(4‐methylpiperazin‐1‐yl)ethan‐1‐amine]: the IC50 in test [2] was 268 nM. For the same molecule, the MIC in test [4] was 8 µg/mL (≈ 16.5 µM); in test [6], 16 µg/mL (≈ 33 µM); in test [5] (read-out: MIC PA 2108 (MDR)), 16 µg/mL (≈ 33 µM); in test [5] (read-out: MIC against MDR PA), 16 µg/mL (≈ 33 µM); in test [7], 8 to 16 µg/mL (≈ 16.5 to 33 µM).
For the molecule `CCN1CCC(CCNCc2cc3cc(-c4ccccc4)ccc3nc2SCc2ccccc2)CC1` [WSA261, N‐((2‐(benzylthio)‐6‐phenylquinolin‐3‐yl)methyl)‐2‐(1‐ethylpiperidin‐4‐yl)ethan‐1‐amine], the MIC is 8 µg/mL (≈ 16.1 µM) in test [4], 16 µg/mL (≈ 32.3 µM) in test [6], 64 µg/mL (≈ 129 µM) in test [5] (read-out: MIC PA 2108 (MDR)) and 8 to 16 µg/mL (≈ 16.1 to 32.3 µM) in test [7].
As for `c1ccc(CSc2nc3ccc(-c4ccccc4)cc3cc2CNCCC2CCN(C3CCCC3)CC2)cc1` [WSA262, N‐((2‐(benzylthio)‐6‐phenylquinolin‐3‐yl)methyl)‐2‐(1‐cyclopentylpiperidin‐4‐yl)ethan‐1‐amine], the MIC in test [4] stood at 32 µg/mL (≈ 59.7 µM); in test [5] (read-out: MIC PA 2108 (MDR)), 64 µg/mL (≈ 119 µM).
As to `c1ccc(CSc2nc3ccc(-c4ccccc4)cc3cc2CNCc2ccc(CN3CCCC3)cc2)cc1` [WSA269, 1‐(2‐(benzylthio)‐6‐phenylquinolin‐3‐yl)‐N‐(4‐(pyrrolidin‐1‐ylmethyl)benzyl)methanamine], the MIC in test [4], in test [6] and in test [5] (read-out: MIC PA 2108 (MDR)) was > 128 µg/mL throughout. The “Antibacterial activity against PA (in words)” value in test [5] is “inactive”. Also, the “Antibacterial activity against AB strains (in words)” value in test [7] was “inactive”.
Regarding `CN1CCN(CCNCc2cc3cc(-c4ccccc4)ccc3nc2SCc2ccccc2)CC1` [WSA270, N‐((2‐(benzylthio)‐6‐phenylquinolin‐3‐yl)methyl)‐2‐(4‐methylpiperazin‐1‐yl)ethan‐1‐amine], the MIC is 16 µg/mL (≈ 33.1 µM) in test [4], 32 µg/mL (≈ 66.3 µM) in test [5] (read-out: MIC PA 2108 (MDR)) and 8 to 16 µg/mL (≈ 16.6 to 33.1 µM) in test [7].

Values taken from paper PMC12091843 (Chemmedchem, 2025).
